Screening results (PubChem BioAssay)
KDM4C inh – inhibitors of human demethylase GASC-1 KDM4C. Q9H3R0. GST-KDM4C 2-372, H3K9me3 peptide, LANCE TR-FRET. hit rate 0.15% among 96,000. inhibition, % at 12.5 µM;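 active = mean replicate inhibition above about 25%, with at least 55% of replicates also reaching it, limit read from the data, passing the limit was not always enough; inconclusive = only one of those two conditions met; inactive = neither condition met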
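System: N-terminal GST-fused human GASC-1 (KDM4C) fragment, residues 2-372 / Amount: 10 nM GST-KDM4C in enzyme reaction / Also added: H3K9me3 peptide with Fe(II)/2OG / Times: 30 min demethylation and 1 h detection at room temperature / Signal: LANCE TR-FRET / Read-out basis: Fall in 671/618 emission ratio as inhibition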
IDH1 R132H inh – inhibitors of human IDH1 R132H | O75874 | IDH1 R132H reductase, diaphorase/resazurin fluorescence, 60 min | inhibition, % at 10 µM | hit rate 0.18% among 70,000; in the data active = inhibition above about 34%; inconclusive = no clear call, values can overlap the other calls; inactive = below about 11%
Target sequence (O75874 whole entry R132H): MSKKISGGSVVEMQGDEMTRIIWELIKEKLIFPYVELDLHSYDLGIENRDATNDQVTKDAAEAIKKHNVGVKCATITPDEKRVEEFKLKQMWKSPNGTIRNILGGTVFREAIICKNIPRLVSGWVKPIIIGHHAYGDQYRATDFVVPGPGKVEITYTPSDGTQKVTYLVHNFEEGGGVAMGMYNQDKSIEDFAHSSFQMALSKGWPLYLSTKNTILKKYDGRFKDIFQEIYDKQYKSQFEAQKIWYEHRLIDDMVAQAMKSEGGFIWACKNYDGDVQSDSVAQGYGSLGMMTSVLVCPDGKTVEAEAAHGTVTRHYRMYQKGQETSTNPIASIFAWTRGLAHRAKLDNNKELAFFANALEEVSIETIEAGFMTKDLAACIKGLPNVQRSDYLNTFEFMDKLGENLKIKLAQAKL
T cruzi growth-1 – T. cruzi proliferation inhibition; T. cruzi beta-gal in NIH3T3, GalScreen luminescence, 90 h; inhibition, % at 8.34 µM; hit rate 5.9% among 77,000;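 active = mean inhibition above about 93%, with at least 55% of replicates each passing it, limit read from the data, passing the limit was not always enough; inconclusive = only one of those two conditions holds; inactive = neither condition holds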
T cruzi growth-2 – Trypanosoma cruzi proliferation inhibition; shares compounds with T cruzi growth-1; T. cruzi beta-gal in NIH3T3, GalScreen luminescence, 90 h; inhibition, % at 8.35 µM; hit rate 72% among 5,600;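 active = mean replicate inhibition above about 95% and at least 55% of replicates individually reaching it, limit read from the data; inconclusive = only one of the two criteria is met; inactive = neither criterion is met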
T cruzi growth-3 – blocks T. cruzi growth in NIH3T3 host cells. shares compounds with T cruzi growth-1. T. cruzi beta-gal in NIH3T3, GalScreen luminescence, 90 h. inhibition, % at 2.09 µM. hit rate 21% among 5,600. AID 651740;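 active = mean inhibition above about 95%, with at least 55% of replicates also reaching it, limit read from the data; inconclusive = meets just one of the two conditions; inactive = meets neither condition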
3T3 cytotox – kills mouse NIH/3T3 fibroblasts; AID 651742; NIH/3T3 viability, CellTiter-Glo ATP luminescence, 90 h; cytotoxicity (signal decrease), % at 8.35 µM; shares compounds with T cruzi growth-1; hit rate 14% among 5,600;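 active = mean signal decrease across replicates above about 35% based on untreated-well scatter, with enough replicates individually passing, limit read from the data; inconclusive = no rule stated though some were filed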
NIH3T3 tox 2 – NIH/3T3 (mouse) viability loss. shares compounds with T cruzi growth-1. hit rate 56% among 5,600. inhibition, % at 24.9 µM. NIH/3T3 viability, CellTiter-Glo ATP luminescence, 90 h;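 active = mean loss of cell viability signal at or above a set limit, and enough replicates individually reaching it; inconclusive = meets only the mean limit or only the replicate share; inactive = meets neither condition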
Hits are given with their value. The sample as a whole holds a higher share of hits than the screen did.

Screening C[C@@H]1CN([C@@H](C)CO)S(=O)(=O)c2ccc(C3=CCCCC3)cc2O[C@@H]1CN(C)C(=O)c1ccc(F)cc1 returned KDM4C inh inactive, IDH1 R132H inh inactive, T cruzi growth-1 113.9, T cruzi growth-2 106.8, T cruzi growth-3 inactive, 3T3 cytotox inactive and NIH3T3 tox 2 98.2.
Screening C/C=C/c1ccc2c(c1)O[C@@H](CN(C)Cc1ccccc1F)[C@H](C)CN([C@H](C)CO)S2(=O)=O returned KDM4C inh inactive, IDH1 R132H inh inactive, T cruzi growth-1 114, T cruzi growth-2 98, T cruzi growth-3 inactive, 3T3 cytotox 51 and NIH3T3 tox 2 102.
Screening CCn1c2ccccc2c2cc(NC(=O)CCN3C(=O)c4ccccc4C3=O)ccc21 returned IDH1 R132H inh inactive.
`COc1cccc(-c2ccc([C@H]3[C@@H](CO)N4CCCCN(C(=O)c5ccc6c(c5)OCO6)C[C@@H]34)cc2)c1` gave KDM4C inh inactive and T cruzi growth-1 inactive.
C[C@@H]1CCCCO[C@H](CN(C)Cc2ccc3c(c2)OCO3)[C@@H](C)CN([C@H](C)CO)C(=O)c2cc(NC(=O)Nc3ccc(C(F)(F)F)cc3)ccc2O1 was read as KDM4C inh inactive, IDH1 R132H inh inactive, T cruzi growth-1 inconclusive, T cruzi growth-2 inactive, T cruzi growth-3 112.6, 3T3 cytotox inactive and NIH3T3 tox 2 101.7.
COc1cc([N+](=O)[O-])ccc1NC(=S)NCCn1cc(Br)cn1 was read as IDH1 R132H inh inactive.
For CCS(=O)(=O)N1CCCCN2[C@H](C1)[C@@H](c1ccc(-c3ccccc3C)cc1)[C@@H]2CO the results were KDM4C inh inactive and T cruzi growth-1 inactive.
Cc1ccc(-c2ccc3c(c2)O[C@H](CN(C)Cc2ccncc2)[C@H](C)CN([C@@H](C)CO)S3(=O)=O)cc1 was read as KDM4C inh inactive, T cruzi growth-1 119, T cruzi growth-2 inactive, T cruzi growth-3 inactive, 3T3 cytotox inconclusive and NIH3T3 tox 2 99.
C[C@@H]1CN([C@H](C)CO)C(=O)c2cc(NS(=O)(=O)c3ccc(Cl)cc3)ccc2O[C@@H](C)CCCCO[C@@H]1CN(C)Cc1ccccc1 was read as KDM4C inh inactive, IDH1 R132H inh inactive and T cruzi growth-1 inactive.
For NC(=S)Cc1c(Cl)sc2ccc(Cl)cc12 the results were IDH1 R132H inh inactive.
Screening C[C@H](CO)N1C[C@H](C)[C@H](CN(C)S(=O)(=O)c2cn(C)cn2)Oc2cc(C#Cc3ccccc3)ccc2S1(=O)=O returned KDM4C inh inactive, IDH1 R132H inh inactive and T cruzi growth-1 inactive.
C[C@@H]1CCCCO[C@@H](CN(C)Cc2ccccc2)[C@H](C)CN([C@H](C)CO)C(=O)c2cc(NS(=O)(=O)c3ccc(Cl)cc3)ccc2O1 was read as KDM4C inh inactive and T cruzi growth-1 inactive.
For CC(=O)N1CCCCN2[C@H](C1)[C@H](c1ccc(-c3cccc(C)c3)cc1)[C@@H]2CO the results were KDM4C inh inactive and T cruzi growth-1 inactive.
`N#Cc1cccc(-c2ccc([C@@H]3[C@@H](CO)N4CCCCN(Cc5ccccc5F)C[C@H]34)cc2)c1` gave KDM4C inh inactive and T cruzi growth-1 inactive.
`C[C@@H]1CN([C@@H](C)CO)C(=O)c2cccc(NC(=O)c3ccncc3)c2O[C@H]1CN(C)Cc1ccc(-c2ccccc2)cc1` gave KDM4C inh inactive, T cruzi growth-1 105, T cruzi growth-2 inactive, T cruzi growth-3 inactive, 3T3 cytotox inactive and NIH3T3 tox 2 55.
`CC(=O)N(C)C[C@H]1Oc2cc(C#Cc3ccccn3)ccc2S(=O)(=O)N([C@H](C)CO)C[C@H]1C` gave KDM4C inh inactive, IDH1 R132H inh inactive and T cruzi growth-1 inactive.
`C[C@@H]1CCCCO[C@@H](CN(C)S(=O)(=O)c2ccc(Cl)cc2)[C@@H](C)CN([C@H](C)CO)C(=O)c2cc(NC(=O)C3CCCCC3)ccc2O1` gave KDM4C inh inactive and T cruzi growth-1 inactive.
Screening COc1ccc(S(=O)(=O)N(C)C[C@H]2OCCCC[C@@H](C)Oc3ccc(NC(=O)Nc4ccccc4)cc3C(=O)N([C@@H](C)CO)C[C@@H]2C)cc1 returned KDM4C inh inactive, T cruzi growth-1 100, T cruzi growth-2 112, T cruzi growth-3 inactive, 3T3 cytotox inactive and NIH3T3 tox 2 inconclusive.
